Measurements taken from the RNAGym collection of RNA variant scans (doi:10.1126/science.aae0568).
Fewer inactive variants are shown than the library holds.

B1: tRNA (parent)
chain: GUUCCGUUGGCGUAAUGGUAACGCGUCUCCCUCCUAAGGAGAAGACUGCGGGUUCGAGUCCCGUACGGAACG

Variants of: B1
Test: yeast fitness relative to wild type (ratio to wild type); higher = fitter; tRNA-Arg(CCU), competitive growth, 37 C, YPD
Summary of the method: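 The tRNA-Arg(CCU) gene variants were made by chemical synthesis with a 3% per-site mutation rate at 69 sites and inserted at the native genomic locus of Saccharomyces cerevisiae. After pooling, the strains were competed in YPD at 37°C for 24 hours in six parallel replicates. Gene amplicons from the start population and each end population were read by 100-nucleotide paired-end sequencing, and Darwinian fitness relative to wild type was taken from genotype frequency changes. Genotypes needed ≥ 100 starting reads, and estimates < 0.5 were set to 0.5.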

Point of comparison: C5A G48A C49G, yeast fitness 0.682. Against it:
- C5G A21G U32C C49G A65G — lower, 0.553
- C5G G9A A43G G48C — lower, ≤ 0.5
- C5G C24U C27A G51C G56C — lower, ≤ 0.5
- C5G G6A C24U — lower, 0.577
- C5G G51A C62G — lower, ≤ 0.5
- C5U A14G G51A A65C — lower, ≤ 0.5
- C5G U13C A21C A57U A65U G68C — lower, ≤ 0.5
- C5G C66U G67A — lower, 0.533
- C5G A20U G56A — lower, 0.572
- C5G C24G A40U — lower, 0.57
- C5G C11A A14G G25C C29G — lower, 0.517
- C5G G12A C31U C49G — lower, ≤ 0.5
- C5G A21C C61A — lower, ≤ 0.5
- C5G U26A A36C C61U — lower, ≤ 0.5
- C5G C30A A36G — lower, 0.568
- C5G U32C A45G C46A — higher, 0.907
- C5G G12A A14G U35A — lower, ≤ 0.5
- C5G C34A G39C G52A G58A G63A — lower, ≤ 0.5
- C5G G67U — higher, 0.859
- C5A U8C A20G C34G A43U C66U — lower, ≤ 0.5
- C5A U16G A69C — higher, 0.69
- C5G A36U C46G C62A A69C — lower, ≤ 0.5
- C5G G25C — higher, 1.06
- C5G G25A — higher, 0.981
- C5G C46A G48A U64G — lower, 0.546
- C5A U19A C62A — lower, ≤ 0.5
- C5G C11U G25C G52U — lower, 0.618
- C5G C11G A15C A65C — lower, ≤ 0.5
- C5G U47A G56U G58C — lower, ≤ 0.5
- C5G A14G G17A U32C G56C A69U — lower, ≤ 0.5
- C5G C46A A57G — higher, 0.705
- C5G A15G C24G U32A C34G U64C G68A A69U A70U — lower, ≤ 0.5
- C5G A14C U16A C30U G38C G41C C46G — lower, ≤ 0.5
- C5G G6A U47A G68C — lower, 0.546
- C5G U47C C66U — lower, 0.627
- C5G U13A C22G C29G A40U U54C C61G G67A — lower, ≤ 0.5
- C5G A15U U28C — lower, ≤ 0.5
- C5G U8C G41A — lower, ≤ 0.5
- C5G C55A A57U — lower, 0.55
- C5G A65C — higher, 0.775
- C5U A14C G41C G58C C66U — lower, 0.523
- C5G C27A A37C C55G — lower, ≤ 0.5
- C5G A15G — higher, 0.819
- C5G C11G C27G G67U — lower, ≤ 0.5
- C5A U19G — higher, 0.731
- C5G G17A A40C U59C — higher, 0.723
- C5G C11U C31U — lower, 0.676
- C5G C33A G41C U54C — lower, ≤ 0.5
- C5G A40C — lower, 0.638
- C5A G48A — higher, 0.871
- C5G C46G A65G — lower, 0.594
- C5U A14C U19C — lower, 0.528
- C5G C11U A45C — lower, ≤ 0.5
- C5G C27G C46G A65G — lower, ≤ 0.5
- C5A U13C C29U G48C G52C A57C G58A — lower, ≤ 0.5
- C5G C24U U26C C31U — higher, 0.749
- C5G C46G — higher, 0.751
- C5G U16C C31U — lower, 0.627
- C5G G25A U54G C55U A70C — lower, ≤ 0.5
- C5G A65U C66G — lower, ≤ 0.5
- C5G G17A U26C A70C — lower, ≤ 0.5
- C5A U8C C11U C31A A37U G67C — lower, ≤ 0.5
- C5G A36G A43U — lower, 0.549
- C5G A42G C49G A70U — lower, ≤ 0.5
- C5U A14G G50C C55U A57G C66U — lower, ≤ 0.5
- C5G C46U G67A — higher, 0.683
- C5G G44C C49G — lower, 0.521
- C5G C33U A65C G68C — lower, ≤ 0.5
- C5G G12C U19A C31A — lower, ≤ 0.5
- C5A U7C G48C — lower, ≤ 0.5
- C5G G17A A20C G52A A65U — lower, ≤ 0.5
- C5G G12A A43G — lower, 0.536
- C5G G17C — lower, 0.651
- C5A U26A G56A A65G — lower, 0.565
- C5A G52A G56A G58C — lower, ≤ 0.5
- C5A U8C U13C A40G C62U — lower, ≤ 0.5
- C5A U54A C55G A65C — lower, ≤ 0.5
- C5A U28C U35C C66U — lower, ≤ 0.5
- C5G U32A G56A — lower, 0.634
- C5U A14U U16A C66U — lower, 0.511
- C5G U28A C55G — lower, ≤ 0.5
- C5A U16A A45G G50A — lower, 0.529
- C5G G17C G23C — lower, ≤ 0.5
- C5G C33U G44C — lower, ≤ 0.5
- C5G A20U A57U — lower, ≤ 0.5
- C5G A14C C34G — lower, ≤ 0.5
- C5G A42C G51C A65G — lower, ≤ 0.5
- C5G G17A A20C C49G G63A — lower, ≤ 0.5
- C5G G25A G68U — lower, 0.633
- C5A U7C C29U C66U — lower, ≤ 0.5
- C5G A43U C61G — lower, ≤ 0.5
- C5A U16C A21C C33U A40G U54G C62G — lower, 0.577
- C5G G48C C49U U54G A65G C66A — lower, ≤ 0.5
- C5G A14C C29A C31G — lower, 0.529
- C5G U28G G38C — lower, ≤ 0.5
- C5G G6C — higher, 0.718
- C5G C31U — higher, 0.867
- C5G U7C C11U G25A — lower, ≤ 0.5
- C5A U19A A65C — lower, 0.538
- C5G C11G A14U A15U A69C — lower, ≤ 0.5
- C5G U8A A42C G48C — lower, ≤ 0.5
- C5G A20C U54A — lower, 0.616
- C5G A42G — higher, 0.701
- C5A U19A G68C — lower, 0.539
- C5G C24G C30G C31U U35A A36U G44A C60U A70C — lower, ≤ 0.5
- C5A U19G A43U — lower, 0.656
- C5G C30A C34G — lower, ≤ 0.5
- C5G U7C G23A — lower, ≤ 0.5
- C5G G9A C61U — lower, ≤ 0.5
- C5G A14U C27U A42U A43U U47C — lower, ≤ 0.5
- C5G C29A A36G A42C G44A C49U C60U — lower, ≤ 0.5
- C5G G25A G56A — higher, 0.803
- C5G U16C A20G A70U — lower, ≤ 0.5
- C5G C27G C34G G63C C66U — lower, ≤ 0.5
- C5G A14G A15G C30U A45G U64A — lower, ≤ 0.5
- C5G U7C C11G G23C U26C C27U A42U — lower, ≤ 0.5
- C5U A14G A21U G56C G68C — lower, ≤ 0.5
- C5A U7G C29G C33U G44C A69C — lower, ≤ 0.5
- C5G G38C — lower, 0.565
- C5U A14G G50C U53C C55U A57G — lower, ≤ 0.5
- C5U A14G G50C C55U A57G — lower, 0.675
- C5G C29G A43C G52A G67A — lower, ≤ 0.5
- C5G U64G — higher, 0.86
- C5G A14U G18A A21U A42G C62U A65C — lower, ≤ 0.5
- C5A U7C C30A C31U — lower, ≤ 0.5
- C5G C11G A42C C49U C62A — lower, ≤ 0.5
- C5G U35C G44C C62A G68C A69U — lower, ≤ 0.5
- C5G C24A — higher, 0.96
- C5G C24G — lower, 0.604
- C5G C27G C33U G56A A69U — lower, 0.52
- C5G C30G A65C C66U — lower, ≤ 0.5
- C5G G25A C46A — lower, 0.651
- C5G A14U A20U G41A A57G — lower, ≤ 0.5
- C5G A43G A70G — lower, 0.537
- C5G G48A A70U — higher, 0.803
- C5U A14C A42U — lower, ≤ 0.5
- C5A G25C G56C — lower, ≤ 0.5
- C5G U7C A36C A57U C61A C66G — lower, ≤ 0.5
- C5A U13G — higher, 0.841
- C5G U28A C34G C46A — lower, ≤ 0.5
- C5G C34G A40G G48C G63A C66U — lower, ≤ 0.5
- C5G A21G — higher, 0.997
- C5G A14U A43U U54C — lower, 0.666
- C5G G51A G68C — lower, ≤ 0.5
- C5G G17A U26C — lower, ≤ 0.5
- C5G C31U G41C A43C C60G — lower, ≤ 0.5
- C5G A20U G25A C31U G41A C55G — lower, ≤ 0.5
- C5G G10A C30U A42C A70G — lower, ≤ 0.5
- C5G U8A A15G G41C U47A — lower, ≤ 0.5
- C5A G50A G68C — lower, ≤ 0.5
- C5G C29U G39A G58C A69U — lower, ≤ 0.5
- C5G U8G A20C — lower, ≤ 0.5
- C5G G17U A45U G68C — lower, ≤ 0.5
- C5G U7G G23C C31U C49U — lower, ≤ 0.5
- C5G G51A A69U — lower, 0.528
- C5G G18A G25A C61U A69G — lower, 0.574
- C5G U26C C34G U54C — lower, ≤ 0.5
- C5G C11G A14U A15U C29A C60G — lower, ≤ 0.5
- C5G G25A A65G — higher, 0.763
- C5G C11U C29A — lower, 0.53
- C5G A15G U16A A20G U28A C30A C33A A36U U47C A69C — lower, ≤ 0.5
- C5G C27U A57U — lower, ≤ 0.5
- C5G C33A A65U — lower, ≤ 0.5
- C5G G17C G58C U59C — lower, 0.57
- C5G C55G A65C G67A — lower, ≤ 0.5
- C5G A21G G41A — lower, 0.503
